Source: ChEMBL document CHEMBL3826914, “Selective photodepletion of malignant T cells in extracorporeal photopheresis with selenorhodamine photosensitizers” (Bioorg Med Chem, 2016)
Active and inactive are the calls of the source. The rule behind the calls is not given here.

Legend:
[1] = Drug uptake in SEB-stimulated human CD25 positive cells assessed as mean fluorescence intensity at 5 x 10^-8 M preincubated for 20 mins followed by growth in photosensitizer-free media for 30 mins by flow cytometric analysis relative to control; conditions: 0.5 h, 0.05 µM
[2] = Drug uptake in SEB-stimulated human CD25 negative cells assessed as mean fluorescence intensity at 5 x 10^-8 M preincubated for 20 mins followed by growth in photosensitizer-free media for 30 mins by flow cytometric analysis relative to control; conditions: 0.5 h, 0.05 µM
[3] = Drug extrusion in SEB-stimulated human CD25 positive cells assessed as mean fluorescence intensity at 5 x 10^-8 M preincubated for 20 mins followed by growth in photosensitizer-free media for 30 mins by flow cytometric analysis relative to control; conditions: 0.5 h, 0.05 µM
[4] = Drug extrusion in SEB-stimulated human CD25 negative cells assessed as mean fluorescence intensity at 5 x 10^-8 M preincubated for 20 mins followed by growth in photosensitizer-free media for 30 mins by flow cytometric analysis relative to control; conditions: 0.5 h, 0.05 µM
[5] = Drug uptake in human HUT78 cell mitochondria by MTG-based bright field microscopic analysis; format: ADME
Outline: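 HUT-78 cells (5×10^5 in 0.5 mL medium) were incubated 15 min with 2×10^-7 M dye together with 5×10^-7 M MitoTracker Green. They were centrifuged and analysed by ImageStream imaging flow cytometry, with MTG excited at 488 nm (480–560 nm channel) and dye excited at 561 nm (642–745 nm channel). Colocalisation was given as the bright detail similarity score, mean ± SD over cells.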

HuT78 [6] = conditions: human, hut78, 0.5 h, 0.075 µM
HuT78 [7] = conditions: human, hut78, 0.5 h, 0.075 µM; remark: listed apart in the source
[8] = Drug extrusion in human CD3 positive cells assessed as change in mean fluorescence intensity at 5 x 10^-8 M preincubated for 20 mins followed by growth in photosensitizer-free media for 30 mins by flow cytometric analysis relative to control; format: cell-based; conditions: 0.5 h, 0.05 µM
[9] = Drug extrusion in human CD4 positive cells assessed as change in mean fluorescence intensity at 5 x 10^-8 M preincubated for 20 mins followed by growth in photosensitizer-free media for 30 mins by flow cytometric analysis relative to control; format: cell-based; conditions: 0.5 h, 0.05 µM
[10] = Drug extrusion in human CD8 positive cells assessed as change in mean fluorescence intensity at 5 x 10^-8 M preincubated for 20 mins followed by growth in photosensitizer-free media for 30 mins by flow cytometric analysis relative to control; format: cell-based; conditions: 0.5 h, 0.05 µM
[11] = Drug extrusion in SEB-stimulated human CD25 positive cells assessed as change in mean fluorescence intensity at 5 x 10^-8 M preincubated for 20 mins followed by growth in photosensitizer-free media for 30 mins by flow cytometric analysis relative to control; conditions: 0.5 h, 0.05 µM
[12] = Drug extrusion in SEB-stimulated human CD25 negative cells assessed as change in mean fluorescence intensity at 5 x 10^-8 M preincubated for 20 mins followed by growth in photosensitizer-free media for 30 mins by flow cytometric analysis relative to control; conditions: 0.5 h, 0.05 µM
HuT78 [13] = assay: (§1) Phototoxicity in GFP expressing human HUT78 cells co-cultured with human PBMC cells assessed as cell survival at 7.5 x 10^-8 M preincubated 20 mins in photosensitizer media followed by growth in photosensitizer-free media for 30 mins measured 18 hrs after exposure to 5 J/cm2 irradiation by FACS analysis; format: functional; conditions: HuT78, light or radiation study, read-out: Survival
Outline: (§2)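 Non-stimulated PBMCs from healthy donors (Ficoll-separated) were mixed 5:1 with GFP-transfected, sorted (>98%) HUT-78 cells. Cells took up 7.5×10^-8 M photosensitizer for 20 min, then spent 30 min in dye-free medium. They were exposed to 5 J cm^-2 light (600 nm LED) with rotation at 180 rpm. Survival was gated by FACS (GFP, CD3, CD4, CD8) 18 h later versus non-irradiated controls. Triplicate; mean ± SEM.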

[14] = as §1, with “Phototoxicity human CD3 positive cells co-cultured with” for “Phototoxicity in”, “HUT78” for “HUT78 cells co-cultured with human PBMC”; format: cell-based; conditions: read-out: Survival; outline: as §2
[15] = as §1, with “Phototoxicity human CD4 positive cells co-cultured with” for “Phototoxicity in”, “HUT78” for “HUT78 cells co-cultured with human PBMC”; format: cell-based; conditions: read-out: Survival; outline: as §2
[16] = as §1, with “Phototoxicity human CD8 positive cells co-cultured with” for “Phototoxicity in”, “HUT78” for “HUT78 cells co-cultured with human PBMC”; format: cell-based; conditions: read-out: Survival; outline: as §2
HuT78 [17] = assay: Drug uptake in GFP expressing human HUT78 cells co-cultured with non-stimulated human PBMC cells assessed as change in mean fluorescence intensity at 7.5 x 10^-8 M after 20 mins followed by growth in photosensitizer-free media for 30 mins by flow cytometric analysis relative to control; format: cell-based; conditions: hut78, 0.5 h, 0.075 µM
[18] = N-octanol/water partition coefficient, logP of the compound at 23 degC after 1 hr by HPLC based shake flask method; format: physicochemical
Outline: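 Shake-flask method using 1-octanol: 3–5 min of mixing, then 1 h settling. Equilibration and measurement were at 23 °C, in triplicate.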

ABCB1 [19] = assay: Permeability from apical to basolateral side in dog MDCK2-MDR1 cells expressing ABCB1 at 5 uM after 30 mins in presence of compound 15 by LC-MS/MS analysis; format: ADME, cell-based, Canis lupus familiaris, MDCK-II; conditions: MDCK-MDR1, with compound 15 (concentration not stated), read-out: permeability
Outline: (§3)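 MDR1-transfected MDCKII cells (passage 16–42) were seeded at 50,000 cells cm^-2 on Transwell filters and used on day 6. Monolayers were rinsed in DPBS with 10^-2 M HEPES, pH 7.4, at 37 °C. They were preincubated 30 min in 4.3 mg/mL BSA/DPBSH with or without 5×10^-6 M P-gp inhibitor. 5 μM dye was added apically or basolaterally and samples taken after 1 h at 37 °C with nutation. Quantitation was by LC-MS/MS; P_passive is the mean of P_AB and P_BA under full inhibition. Mean ± SD.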

ABCB1 [20] = assay: Permeability from apical to basolateral side in dog MDCK2-MDR1 cells expressing ABCB1 at 5 uM after 30 mins in absence of compound 15 by LC-MS/MS analysis; format: ADME, cell-based, Canis lupus familiaris, MDCK-II; conditions: MDCK-MDR1, read-out: permeability; outline: as §3
ABCB1 [21] = assay: Permeability from basolateral to apical side in dog MDCK2-MDR1 cells expressing ABCB1 at 5 uM after 30 mins in presence of compound 15 by LC-MS/MS analysis; format: ADME, cell-based, Canis lupus familiaris, MDCK-II; conditions: MDCK-MDR1, with compound 15 (concentration not stated), read-out: permeability; outline: as §3
ABCB1 [22] = assay: Permeability from basolateral to apical side in dog MDCK2-MDR1 cells expressing ABCB1 at 5 uM after 30 mins in absence of compound 15 by LC-MS/MS analysis; format: ADME, cell-based, Canis lupus familiaris, MDCK-II; conditions: MDCK-MDR1, read-out: permeability; outline: as §3
ABCB1 [23] = assay: Passive permeability in dog MDCK2-MDR1 cells expressing ABCB1 at 5 uM after 30 mins in presence of compound 15 by LC-MS/MS analysis; format: ADME, cell-based, Canis lupus familiaris, MDCK-II; conditions: MDCK-MDR1, with compound 15 (concentration not stated), read-out: permeability; outline: as §3
HuT78 [24] = assay: Phototoxicity against human HUT78 cells assessed as reduction in cell viability preincubated for 1 hr in dark before exposure to 1 J/cm2 irradiation after 48 hrs by MTT assay; format: functional, cell-based
Outline: (§4)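 HUT-78 cells in RPMI 1640 with 10% FBS, 1% HEPES and 1% penicillin-streptomycin were plated at 7.5×10^4 per well and grown 24 h. Dye was added to final 5×10^-8 to 5×10^-7 M, then 1 h in the dark. Plates were kept dark or irradiated with a 633 ± 2 nm dye laser at ~3.2 mW cm^-2 to 0.5, 1.0 or 2.0 J cm^-2. Medium was replaced, 48 h at 37 °C, then MTT read at 570 nm. Triplicate runs; EC50/LD50 by sigmoidal variable-slope fit.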

[25] = Dark toxicity against human HUT78 cells assessed as reduction in cell viability preincubated for 1 hr in dark after 48 hrs by MTT assay; format: cell-based; conditions: read-out: LD50; outline: as §4
HuT78 [26] = assay: Phototoxicity against human HUT78 cells assessed as reduction in cell viability preincubated for 1 hr in dark at 5 x 10^-8M before exposure to 0.5 to 2 J/cm2 irradiation after 48 hrs by MTT assay; format: functional, cell-based; outline: as §4

Compound | Flu intensity [1] | Flu intensity [2] | Flu intensity [3] | Flu intensity [4] | Flu intensity (HuT78 [6]) | Flu intensity (HuT78 [7]) | Activity [8] | Activity [9] | Activity [10] | Activity [11] | Activity [12] | viability at 0.075 µM (HuT78 [13]) | viability at 18 h, 0.075 µM [14] | Activity (HuT78 [17]) | logP [18] | Papp A→B at 0.5 h, 5 µM (ABCB1 [19]) | Papp A→B at 0.5 h, 5 µM (ABCB1 [20]) | Papp B→A at 0.5 h, 5 µM (ABCB1 [21]) | Papp B→A at 0.5 h, 5 µM (ABCB1 [22]) | Papp at 0.5 h, 5 µM (ABCB1 [23]) | other results
CN1CCC(C)(C)c2cc3c(-c4ccc(C(=S)N5CCCCC5)s4)c4ccc(=[N+](C)C)cc-4[se]c3cc21.[Cl-] | 45800 a.u. | 10500 a.u. | 32200 a.u. | 4800 a.u. | 39300 a.u. | 37600 a.u. |  |  |  |  |  |  |  |  |  |  |  |  |  |  | Drug uptake [5]: Active
CN1CCC(C)(C)c2cc3c(cc21)[Se]c1cc2c(cc1=C3c1ccc(C(=O)N3CCCCC3)s1)C(C)(C)CC[N+]=2C.[Cl-] | 10900 a.u. | 2500 a.u. | 7300 a.u. | 1100 a.u. | 9130 a.u. | 6240 a.u. | 51.3% | 53.3% | 76.2% | 33.5% | 58% | 2.4% | 7.2% | 43.1% | 3.42 | 0.051 ×10⁻⁶ cm/s | 0.18 ×10⁻⁶ cm/s | 0.4 ×10⁻⁶ cm/s | 6.5 ×10⁻⁶ cm/s | 0.2 ×10⁻⁶ cm/s | viability at 18 h, 0.075 µM [15]: 1.1%; viability at 18 h, 0.075 µM [16]: 42.4%
S=C(c1ccc(C2=c3cc4c5c(c3[Se]c3c2cc2c6c3CCCN6CCC2)CCC[N+]=5CCC4)s1)N1CCCCC1.[Cl-] | 83300 a.u. | 25500 a.u. | 69000 a.u. | 16600 a.u. | 81000 a.u. | 66000 a.u. | 33.1% | 36.1% | 59.2% | 16.8% | 35.2% | 0% | 5.8% | 28.1% |  | 0.051 ×10⁻⁶ cm/s | 0.03 ×10⁻⁶ cm/s | 0.057 ×10⁻⁶ cm/s | 1.8 ×10⁻⁶ cm/s | < 0.1 ×10⁻⁶ cm/s | Activity (HuT78 [24]): Dose-dependent effect; EC50 (HuT78 [24]; HuT78, light or radiation study): 35 nM; CC50 at 48 h [25]: 1080 nM; viability at 18 h, 0.075 µM [15]: 1.5%; viability at 18 h, 0.075 µM [16]: 11.3%; Activity (HuT78 [26]): Active; Drug uptake [5]: Active
C[N+]1=c2cc3c(cc2C(C)(C)CC1)=C(c1ccc(C(=S)N2CCCCC2)s1)c1cc2c4c(c1[Se]3)CCCN4CCC2.[Cl-] | 43300 a.u. | 14100 a.u. | 33800 a.u. | 9500 a.u. | 42000 a.u. | 36000 a.u. | 36.8% | 37.7% | 51% | 22% | 32.9% | 0.7% | 0.4% | 28.2% | 3.78 | 0.046 ×10⁻⁶ cm/s | 0.044 ×10⁻⁶ cm/s | 0.032 ×10⁻⁶ cm/s | 0.88 ×10⁻⁶ cm/s | < 0.1 ×10⁻⁶ cm/s | 
CN1CCC(C)(C)c2cc3c(cc21)[Se]c1cc2c(cc1=C3c1ccc(C(=S)N3CCCCC3)s1)C(C)(C)CC[N+]=2C.[Cl-] | 14500 a.u. | 5400 a.u. | 12100 a.u. | 3700 a.u. | 13800 a.u. | 11700 a.u. | 40.1% | 42.8% | 57.5% | 16.4% | 30.7% | 5.6% | 1.5% | 34.6% | 3.7 | 0.051 ×10⁻⁶ cm/s | 0.15 ×10⁻⁶ cm/s | 0.013 ×10⁻⁶ cm/s | 0.63 ×10⁻⁶ cm/s | < 0.1 ×10⁻⁶ cm/s | 
C[N+]1=c2cc3c(cc2C(C)(C)CC1)=C(c1ccc(C(=O)N2CCCCC2)s1)c1cc2c4c(c1[Se]3)CCCN4CCC2.[Cl-] | 33800 a.u. | 9300 a.u. | 25000 a.u. | 3900 a.u. | 33200 a.u. | 20000 a.u. | 52.7% | 54.1% | 79.6% | 37% | 58.6% | 1.24% | 4.8% | 47.1% | 3.51 | 0.018 ×10⁻⁶ cm/s | 0.14 ×10⁻⁶ cm/s | 0.28 ×10⁻⁶ cm/s | 6.6 ×10⁻⁶ cm/s | 0.1 ×10⁻⁶ cm/s | viability at 18 h, 0.075 µM [15]: 0.37%; viability at 18 h, 0.075 µM [16]: 24.5%
CN1CCC(C)(C)c2cc3c(-c4ccc(C(=O)N5CCCCC5)s4)c4ccc(=[N+](C)C)cc-4[se]c3cc21.[Cl-] | 5390 a.u. | 900 a.u. | 3110 a.u. | 270 a.u. | 15300 a.u. | 5270 a.u. |  |  |  |  |  |  |  |  |  |  |  |  |  |  | Drug uptake [5]: Active
